Compound activity deposited in PubChem by Broad Institute.
PGC1a acetyl inh – modulators of PGC1a acetylation. U2OS PGC1a acetylation, AlphaScreen anti-acetyl-lysine; with virally co-expressed GCN5 acetyltransferase. inhibition, % at 15.6 µM. 350,000 tested, 0.17% active. AID 651687;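 active = every replicate shows inhibition of at least 40%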;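 also: 0% = neutral control wells and 100% = positive control wells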
rRNA inh HTS – inhibits bacterial ribosomal RNA function over humanized ribosomes | AID 720706 | 350,000 tested, 1.6% active | E. coli WT GFP vs humanized-ribosome RFP mutants, fluorescence, 24 h; active compounds read low; DMSO median 0, no signal -100 | GFP signal change (wild-type ribosome), % (concentration not given with the values);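 active = significant combined selectivity score with lowered wild-type GFP, culture density cut under 30%, mutant RFP and density less affected; inactive = any of these conditions unmet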
FGF22 binding – FGF22 (human) thermal shift binding; Q9HCT0; recombinant FGF22 thermal shift, SYPRO orange fluorescence; percent of sucrose octasulfate shift, DMSO zero; activity (Tm shift, normalised), % at 9.99 µM; 340,000 tested, 1.5% active; AID 651658;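 active = mean Tm shift, scaled 0 neutral to 100 positive control, at about 1.3% or above, every replicate too, limit read from the data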
Target sequence (Q9HCT0 whole entry, looked up): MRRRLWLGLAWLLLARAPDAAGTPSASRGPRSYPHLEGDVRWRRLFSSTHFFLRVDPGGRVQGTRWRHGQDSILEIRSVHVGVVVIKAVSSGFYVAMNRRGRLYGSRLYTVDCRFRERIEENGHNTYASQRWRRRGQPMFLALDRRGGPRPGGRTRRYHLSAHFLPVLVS
HIV Env fusion – inhibitors of HIV Env-mediated cell fusion. 360,000 tested, 1.1% active. HeLa-JRFL Env/CEM21 cell fusion, luciferase. inhibition, % at 12.3 µM;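 active = mean replicate inhibition score of at least 50 and every replicate individually at or above 50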;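 also: 0% = plate neutral controls and 100% = maraviroc near 300 nM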
ERAP1 HTS inh – ERAP1 (human) enzyme inhibition | AID 652197 | inhibition, % at 10.7 µM | 340,000 tested, 0.15% active | recombinant ERAP1, Leu-AMC fluorescence, 60 min | Q9NZ08;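 active = mean replicate inhibition of at least 30%, or all replicates individually reaching that 30% level; inactive = mean below 30% and not every replicate reaching it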;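 also: 0% = neutral control wells and 100% = L-leucinethiol positive control wells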
Cneo AK release – causes C. neoformans cell lysis | adenylate kinase release luminescence, 4 h; normalised: neutral wells 0, clomiphene wells 100 | lysis activity, % at 15 µM | 360,000 tested, 0.2% active | AID 651654;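 active = mean lysis activity across replicates of at least 80%, whatever share of replicates individually reach that level; inactive = mean lysis activity below 80%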
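Material – Cryptococcus neoformans yeast cells · Quantity – 5 × 10^6 yeast cells/mL · Buffer or medium – YPD medium · Compound – single dose · Timing – 4 h static compound exposure, 37 °C, read 1 h post-reagent · Signal – adenylate kinase release luminescence · Read-out basis – lysis from increased AK signal · Benchmarks – Clomiphene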
* hit, by the source's call; ? = inconclusive; . = no result shown; ! = not confirmed by another sample; [ ] = remark or other dose. This is a sample that favours compounds with a hit; in the whole collection about 3.5% have one here.

SMILES	PGC1a acetyl inh	rRNA inh HTS	FGF22 binding	HIV Env fusion	ERAP1 HTS inh	Cneo AK release
CCN(CC)c1ccc(NC(=O)CSc2nc(C)cc(=O)[nH]2)cc1	6	-14*	0	8	1	-2
CCC(C)c1ccccc1O (stereo not given)	-4	0	0	.	-5	1
C[C@@H]1CN([C@H](C)CO)C(=O)c2cc(NC(=O)Cn3cnnn3)ccc2O[C@@H]1CN(C)Cc1ccc(C(=O)O)cc1	2	6	0	.	0	69
Cc1cc(Cl)ccc1OC(C)C(=O)Nc1ccc(C(=O)Nc2ccccc2C(=O)O)cc1 (stereo not given)	.	-57	1.4*	-10	-1	-1
CC(C)C#Cc1ccc([C@@H]2[C@H](CO)N3CCCCN(C(=O)c4ccc5c(c4)OCO5)C[C@@H]23)cc1	-2	-32	0	.	4	111*
CS(=O)(=O)c1ccc(N2CCN(C3CC(=O)NC3=O)CC2)cc1 (stereo not given)	9	.	.	.	.	12
CC1CCC(C(C)C)C(OC(=O)Cn2c(-c3ccccc3)[n+](C)c3ccccc32)C1 (stereo not given)	1	-51*!	0	69*	6	11
CCOc1c(OC)ccc2c3c(c(=O)oc12)CCCC3	.	.	.	-79	.	.
Cc1ccc(-c2csc(NC(=O)CCNC(=O)c3ccco3)n2)cc1	11	-36*	0	-3	0	.
Cc1ccc2[nH]c(=O)c(CN(CCCN(C)C)C(=S)NCCc3ccccc3)cc2c1	-16	-36*	0	8	-3	.
O=C(Cc1ccc(NC(=O)C2CCCN(C(=O)CCc3ccccc3)C2)cc1)Nc1cccc(C(=O)N2CCCC2)c1 (stereo not given)	-8	-15*	0	16	-5	1
O=C(NC(=S)Nc1nc(-c2cccc([N+](=O)[O-])c2)cs1)c1cc(Cl)ccc1Cl	5	4	0	4	-2	-1
CC(C)(C)c1ccc(-c2cn(-c3ccc(Br)cc3)c3[n+]2CCCS3)cc1	.	-50*	0	?	12	.
C=CCc1cc(Cl)ccc1OCCCNCCO	.	2	44*	4	1	.
CCC(C)C(=O)Nc1ccc(S(=O)(=O)N2CCCC2)cc1 (stereo not given)	1	4	0	3	3	1
O=S(=O)(c1cccs1)N1CCCCN2[C@H](CO)[C@H](c3ccc(C4=CCCC4)cc3)[C@@H]2C1	-4	-7	0	.	0	3
Cc1ccc(C(=O)Nc2nc(C)c(C(=O)Nc3ccc4c(c3)CCC4)s2)cc1	11	-30*	0	-362	0	-2
CCC(=O)N[C@@H]1C=C[C@H](CC(=O)NCC2CCCCC2)O[C@@H]1CO	-1	2	0	-3[16.7 µM]	0	0
CCOC(=O)C1=C(N)OC2=C(C(=O)CC(C)(C)C2)C1c1ccc(C)s1 (stereo not given)	-5	0	44*	-14	3	.
O=C(O)CC(NC(=O)C12CC3CC(CC(C3)C1)C2)c1ccc2c(c1)OCO2 (stereo not given)	6	13	43*	2	1	.
O=C(CCn1c(=O)[nH]c2ccccc2c1=O)Nc1ccccc1	2	.	.	-35	.	0
CC(C)CC(NC(N)=O)C(=O)NCCc1ccc(Cl)cc1Cl (stereo not given)	.	11	44*	-6	2	.
Cc1ccc(C2=NS(=O)(=O)N(C)C(C(=O)NCc3ccco3)=C2)cc1	.	-2	0	-71	-10	-2
CCC(CO)Oc1cc(NC(=O)c2ccc(OC)cc2)c2ncn(C(C)C)c2c1 (stereo not given)	-1	-20*	0	21	0	-4
O=C(c1ccccn1)N1CCCC(N2CCN(c3cccc(C(F)(F)F)c3)CC2)C1 (stereo not given)	-44	-3	0	-1	-5	15
SMILES	PGC1a acetyl inh	rRNA inh HTS	FGF22 binding	HIV Env fusion	ERAP1 HTS inh	Cneo AK release
C=COCCNC(=O)C(=O)NC(C)C	0	.	.	-54	.	0
O=S1(=O)N[C@@H](CC2CCCCC2)COc2cc(Br)ccc21	6	3	0	21	.	0
Cc1ccc(SC[C@H](Cc2ccccc2)N2CC[C@@H](C)CCC2=O)cc1	1	-14	0	27	-13	1
CCCOc1ccc(NCC(=O)Nc2ccc(C)cc2C)cc1	1	.	.	-30	.	-2
CCCC[n+]1c(C)sc2ccc(C)cc21	.	6	43*	17	19	.
COc1cccc(S(=O)(=O)N[C@H]2CC[C@H](CC(=O)NCc3ccc(F)cc3)O[C@@H]2CO)c1	55*	0	0	-22[16.7 µM]	1	-3
CC(C)NC(=O)N(C)C[C@@H]1Oc2c(NS(=O)(=O)c3ccc(F)cc3)cccc2C(=O)N([C@@H](C)CO)C[C@H]1C	-8	2	0	.	1	0
Cc1ccc(C)n1-c1ccc(C(=O)NCc2ccncc2)cc1	.	8	44*	-27	0	.
C/C(=N\N=C1\NC(=O)C(Cc2ccccc2)S1)c1ccccc1 (stereo not given)	-8	-52*	0	-1	-3	.
CCOc1ccc(C(C(=O)NC2CCCCC2)N(C(=O)Cc2cccs2)c2ccc(-n3cnnn3)c(OC)c2)cc1 (stereo not given)	.	.	.	-3	.	.
C[C@@H]1CCCCO[C@H](CN(C)C(=O)Nc2ccccc2)[C@@H](C)CN([C@@H](C)CO)C(=O)c2cc(NC(=O)CCC(F)(F)F)ccc2O1	5	-4	0	-97[16.7 µM]	3	0
O=c1c2ccccc2sn1-c1ccc(F)cc1	8	-3	0	-28	52*	-1
CN(C)C(CNC(=O)c1cc2ccccc2oc1=O)c1ccccc1 (stereo not given)	-1	4	0	-52	0	-3
CNc1ccc(C=C2C=Cc3ccccc32)cc1	3	-20*	0	-465	2	.
Clc1ccc(OCCOCCNCc2ccccc2)cc1Cl	1	-30	0	55*	-1	14
CCOC(=O)C1(CC2CC2)CCN(C(=O)c2cc(C)nc3ccc(CC)cc23)CC1	-12	-31	44*	11	1	.
O=C(CSc1ccccc1)NC1CC1	.	.	0	18	1	1
CCN1CCN(CC(=O)N2N=C(c3cccs3)CC2c2ccc(OC)cc2)C(=O)C1=O (stereo not given)	.	-3	43*	10	5	.
O=C(C[C@@H]1C=C[C@@H](NC(=O)C2CCC2)[C@H](CO)O1)NC1CCC1	-3	0	0	-22[16.7 µM]	0	96*
COC(=O)C(CC(C)C)N(Cc1cc(OC)cc(OC)c1)S(=O)(=O)c1ccccc1Br (stereo not given)	.	-4	1	59*	-7	2
C[C@H](CO)N1C[C@H](C)[C@H](CN(C)CC2CC2)Oc2ccc(N(C)C)cc2CC1=O	.	2	.	.	-5	.
C[C@H](CO)N1C[C@H](C)[C@H](CN(C)C(=O)Nc2ccc3c(c2)OCO3)Oc2c(NS(=O)(=O)c3ccc(Cl)cc3)cccc2C1=O	14	-12	-1	-35[16.7 µM]	-2	6
